The test system of data set [1] is Mus musculus. As to the kind of experiment: Time at which plasma concentration stays above in-vitro Ki for ADAM10 in CD-1 mouse at 10 mg/kg, ip by UPLC analysis. Format: ADME, organism-based. The following applies: in vivo. The method, boiled down:
(§1)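 Male CD-1 mice, 6–7 weeks old, about 30 g, fed and watered ad libitum. Single dose of 10 mg/kg ip or 25 mg/kg sc, given as 100 μL formulation; n = 3 per time point per route. At set times, blood was taken by cardiac puncture with heparinized syringes and spun to plasma. Brains were harvested after transcardiac saline perfusion, weighed and flash-frozen. Brain levels are in pmol/mg tissue.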

The nature of data set [2]: Elimination half life in CD-1 mouse brain at 25 mg/kg, sc by UPLC analysis. It counts as ADME, organism-based. Particulars: read-out: beta t1/2. The method, boiled down:
as §1

For data set [3], the target named is Matrix metalloproteinase-9 (Homo sapiens) (UniProt P14780). The data set can be described thus: Inhibition of recombinant human MMP9 catalytic domain (Phe107 to Pro449 residues) expressed in Escherichia coli using MOCAc-Pro-Leu-Gly-Leu-A2pr(Dnp)-Ala-Arg-NH2 as substrate at 10 uM by fluorescence spectrophotometric method relative to control. An outline of the steps:
(§2)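 Single inhibitor concentration of 10 μM, reported as percent inhibition. Enzymes and substrates as in earlier work, with inhibition run by a previously reported protocol.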

The nature of data set [4]: Elimination half life in CD-1 mouse plasma at 25 mg/kg, sc by UPLC analysis. It counts as ADME, organism-based. The following applies: read-out: beta t1/2. An outline of the steps:
as §1

The nature of data set [5]: AUC (0 to last) in CD-1 mouse brain assessed per mg tissue at 25 mg/kg, sc by UPLC analysis. It counts as ADME, organism-based. The following applies: in vivo. The method, boiled down: as §1
In data set [6] the test system is Mus musculus. The data set can be described thus: Time at which brain concentration stays above in-vitro Ki for ADAM10 in CD-1 mouse at 25 mg/kg, sc by UPLC analysis. Format: ADME, organism-based. The following applies: in vivo. An outline of the steps: as §1
The nature of data set [7]: Ratio of AUC (0 to infinity) in brain to plasma in CD-1 mouse at 25 mg/kg, sc by UPLC analysis. Format: ADME, organism-based. Particulars: read-out: Ratio AUC. An outline of the steps:
(§3)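 Male CD-1 mice (6–7 weeks, about 30 g) received one dose: 10 mg/kg ip or 25 mg/kg sc, with n = 3 per time point per route. At set times, plasma came from heparinized cardiac-puncture blood. Brain was taken after transcardiac saline perfusion, weighed and flash-frozen. Brain levels were in pmol/mg tissue, plasma in μM. Value is AUCbrain/AUCplasma.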

The nature of data set [8]: Ratio of AUC (0 to infinity) in brain to plasma in CD-1 mouse at 10 mg/kg, ip by UPLC analysis. It counts as ADME, organism-based. The following applies: read-out: Ratio AUC. An outline of the steps:
as §3

Data set [9] in a line: Elimination half life in CD-1 mouse brain at 10 mg/kg, ip by UPLC analysis. Particulars: read-out: beta t1/2. It counts as ADME, organism-based. The method, boiled down: as §1
The nature of data set [10]: AUC (0 to last) in CD-1 mouse plasma at 25 mg/kg, sc by UPLC analysis. On the set-up: dose 25 mg/kg, route subcutaneous, time 0 - last. It counts as ADME, organism-based. The method, boiled down:
as §1

The target in data set [11] is Disintegrin and metalloproteinase domain-containing protein 17 (Homo sapiens, UniProt P78536). The data set can be described thus: Inhibition of recombinant human C-terminal His6-tagged ADAM17 (Arg215 to Asn671 residues) expressed in baculovirus infected Sf21 cells using Mca-PLAQAV-Dpa-RSSSR-NH2 as substrate by fluorescence spectrophotometric method. An outline of the steps: (§4)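 Enzymes and their substrates were obtained as in earlier work, and inhibition was run by a previously reported protocol. Ki values were measured in triplicate.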
Sequence of Disintegrin and metalloproteinase domain-containing protein 17 (P78536 whole entry, the tested form may be a part): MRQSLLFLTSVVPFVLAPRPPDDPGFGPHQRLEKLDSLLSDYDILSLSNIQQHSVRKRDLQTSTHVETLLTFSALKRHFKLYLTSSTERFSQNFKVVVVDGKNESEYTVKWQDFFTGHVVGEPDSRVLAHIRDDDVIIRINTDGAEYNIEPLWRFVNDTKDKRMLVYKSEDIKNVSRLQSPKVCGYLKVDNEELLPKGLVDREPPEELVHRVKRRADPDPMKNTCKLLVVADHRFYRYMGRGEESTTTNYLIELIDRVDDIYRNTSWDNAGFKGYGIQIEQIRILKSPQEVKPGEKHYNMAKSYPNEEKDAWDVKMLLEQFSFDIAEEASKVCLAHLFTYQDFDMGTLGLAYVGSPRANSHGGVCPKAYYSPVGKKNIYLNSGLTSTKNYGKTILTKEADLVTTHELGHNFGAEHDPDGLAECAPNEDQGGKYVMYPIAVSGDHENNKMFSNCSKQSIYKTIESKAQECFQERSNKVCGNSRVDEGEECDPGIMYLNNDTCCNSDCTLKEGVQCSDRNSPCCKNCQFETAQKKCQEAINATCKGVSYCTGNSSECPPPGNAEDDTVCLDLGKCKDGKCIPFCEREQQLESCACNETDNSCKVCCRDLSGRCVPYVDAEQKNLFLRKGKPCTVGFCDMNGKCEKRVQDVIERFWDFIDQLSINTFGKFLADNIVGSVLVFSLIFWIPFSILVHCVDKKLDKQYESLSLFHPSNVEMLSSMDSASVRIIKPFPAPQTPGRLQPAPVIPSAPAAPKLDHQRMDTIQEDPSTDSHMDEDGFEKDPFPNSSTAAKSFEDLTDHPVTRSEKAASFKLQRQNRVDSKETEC

Data set [12] in a line: AUC (0 to infinity) in CD-1 mouse plasma at 10 mg/kg, ip by UPLC analysis. It counts as ADME, organism-based. On the set-up: dose 10 mg/kg, route intraperitoneal, time infinity. An outline of the steps:
as §1

Data set [13] concerns the target T1, Interstitial collagenase (Homo sapiens) (UniProt P03956).
T1 sequence (whole entry): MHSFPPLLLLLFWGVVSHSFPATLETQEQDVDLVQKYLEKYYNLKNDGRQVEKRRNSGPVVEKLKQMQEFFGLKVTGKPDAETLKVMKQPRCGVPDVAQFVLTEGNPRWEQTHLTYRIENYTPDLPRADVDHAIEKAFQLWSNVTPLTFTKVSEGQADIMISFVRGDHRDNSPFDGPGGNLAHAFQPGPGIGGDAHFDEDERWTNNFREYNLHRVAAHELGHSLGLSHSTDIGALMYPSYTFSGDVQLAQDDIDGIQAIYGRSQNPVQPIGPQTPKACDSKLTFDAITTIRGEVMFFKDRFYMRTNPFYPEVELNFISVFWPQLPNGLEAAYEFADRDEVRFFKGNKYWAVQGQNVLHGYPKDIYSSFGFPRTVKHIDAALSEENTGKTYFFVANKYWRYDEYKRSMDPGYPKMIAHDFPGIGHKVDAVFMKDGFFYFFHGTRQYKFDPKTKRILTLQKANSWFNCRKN
As to the kind of experiment: Inhibition of recombinant human MMP1 catalytic domain (Phe100 to Gln268 residues) expressed in Escherichia coli at 10 uM using McaKPLGL-Dpa-AR-NH2 as substrate by fluorescence spectrophotometric method. The method, boiled down:
as §2

Data set [14] is described as follows: Primary phase half life in CD-1 mouse brain at 25 mg/kg, sc by UPLC analysis. It counts as ADME, organism-based. The following applies: read-out: alphat1/2. An outline of the steps:
as §1

Data set [15] deals with Macrophage metalloelastase (Homo sapiens, UniProt P39900). The data set can be described thus: Inhibition of recombinant human MMP12 catalytic domain using Mca-PLGL-DpaAR-NH2 as substrate by fluorescence spectrophotometric method. The method, boiled down: as §4
Sequence of Macrophage metalloelastase (P39900 whole entry, the tested form may be a part): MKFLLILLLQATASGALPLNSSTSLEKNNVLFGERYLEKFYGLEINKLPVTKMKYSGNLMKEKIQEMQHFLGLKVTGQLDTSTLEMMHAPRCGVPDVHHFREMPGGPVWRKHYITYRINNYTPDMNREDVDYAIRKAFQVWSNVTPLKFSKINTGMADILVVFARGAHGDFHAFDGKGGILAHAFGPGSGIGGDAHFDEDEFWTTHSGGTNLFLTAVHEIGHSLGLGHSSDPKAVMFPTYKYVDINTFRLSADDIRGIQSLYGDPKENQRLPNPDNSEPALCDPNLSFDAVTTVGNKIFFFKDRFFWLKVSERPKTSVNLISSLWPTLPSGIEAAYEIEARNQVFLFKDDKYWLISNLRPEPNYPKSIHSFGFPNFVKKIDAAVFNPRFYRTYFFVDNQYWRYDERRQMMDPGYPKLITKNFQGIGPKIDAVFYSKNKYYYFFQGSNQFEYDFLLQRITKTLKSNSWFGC

Molecules are shown by their SMILES. Activity calls are given as the source filed them. No cut-off for these calls is given here.

Sequence of Matrix metalloproteinase-9 (Homo sapiens) (P14780 whole entry, the tested form may be a part): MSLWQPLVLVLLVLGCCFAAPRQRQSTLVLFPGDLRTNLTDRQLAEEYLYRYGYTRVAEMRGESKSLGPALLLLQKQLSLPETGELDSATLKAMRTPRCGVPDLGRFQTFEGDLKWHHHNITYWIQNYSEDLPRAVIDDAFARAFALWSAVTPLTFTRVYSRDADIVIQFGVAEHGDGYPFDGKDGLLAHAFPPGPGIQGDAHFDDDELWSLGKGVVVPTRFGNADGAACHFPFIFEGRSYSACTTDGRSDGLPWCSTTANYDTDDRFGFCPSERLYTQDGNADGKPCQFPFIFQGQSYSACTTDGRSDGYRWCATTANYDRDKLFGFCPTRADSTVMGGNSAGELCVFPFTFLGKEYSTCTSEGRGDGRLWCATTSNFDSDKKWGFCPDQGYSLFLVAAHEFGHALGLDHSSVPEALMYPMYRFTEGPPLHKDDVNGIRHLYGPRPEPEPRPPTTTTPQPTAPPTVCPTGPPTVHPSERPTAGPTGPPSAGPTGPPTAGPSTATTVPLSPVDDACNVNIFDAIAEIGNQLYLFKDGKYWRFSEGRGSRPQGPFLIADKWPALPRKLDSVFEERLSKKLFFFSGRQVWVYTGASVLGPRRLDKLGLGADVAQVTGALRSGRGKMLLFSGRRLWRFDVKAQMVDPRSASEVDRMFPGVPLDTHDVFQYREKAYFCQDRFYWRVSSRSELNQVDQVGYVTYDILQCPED

`O=C(NO)[C@H]1C[C@H](OC(=O)N2CCCC2)CC[C@@H]1C(=O)N1CCC(c2ccccc2)CC1`: the Time is 6 h in [1] and 100 min in [6]. Besides, the half-life in [2] was determined as 10.5 h; in [4], 2.63 h; in data set [9], 3.4 h; in [14], 0.19 h. Besides, the inhibition (in general, the change of the read-out against control, counted positive when it falls) in data set [3] was 25%. For the same compound, in data set [5], the AUClast stood at 51.2 pmol·min. The Kp in data set [7] is 0.0693; in data set [8], 0.0761. Moreover, the AUC(0-t) – broadly, the area under the concentration-time curve up to a stated or last time point – in [10] was 18.4 µM·h. Also, the values for the inhibition constant (Ki) in [11] and in data set [15] were 900 nM and 270 nM, respectively. In addition, the AUC(0-inf) (commonly total exposure, with the tail of the curve extrapolated) in [12] was 3.07 µM·h. For the same compound, the inhibition result in data set [13] is “inactive”.

The record behind these values is ChEMBL document CHEMBL4145666, “In Search of Selectivity in Inhibition of ADAM10” (ACS Med Chem Lett, 2018).
